# According to publication PMC4284021 (The Journal of Pharmacy and Pharmacology, 2014):
# Values joined by “and” are separate entries in the source; they are usually repeats but may differ in a detail not shown here. Equal entries are not always repeated. “Also recorded” adds a separate entry of the source. Marks after values point to notes of the source that are not given here.
# Columns and labels:
# [1] = system: apolipoproteins (apo AI, apo AII, apo B, apo E); experiment: Apolipoprotein concentrations by immunoturbidimetric methods in healthy subjects; type: in vivo, human; conditions: for Apo E: Mean % change from baseline (90% CI) / Apo E: Mean % change vs placebo (90 % CI) / Ratio of apo B/apo AI: Mean % change from baseline (90% CI) / Ratio of apo B/apo AI: Mean % change vs placebo (90 % CI) / Apo AI: Mean % change from baseline (90% CI) / Apo AI: Mean % change vs placebo (90 % CI) / Apo AII: Mean % change from baseline (90% CI) / Apo AII: Mean % change vs placebo (90 % CI) / Apo B: Mean % change from baseline (90% CI) / Apo B: Mean % change vs placebo (90 % CI): day 14
# Summary of the method: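 Healthy adults took placebo or test compound (10, 100, 300, 600 mg) as capsules once daily with a low-fat meal for 14–15 days. Apo AI, AII, B and E were measured by immunoturbidimetry on a Roche Modular analyser. Values are percent change from baseline to Day 14, including all randomized subjects given at least one dose.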
# CETP mass = experiment: Serum CETP mass by sandwich ELISA in healthy subjects; type: in vivo, human; conditions: for CETP mass: Mean % change from baseline (90% CI) / CETP mass: Mean % change vs placebo (90 % CI): trough (predose) day 14
# Summary of the method: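 CETP mass was measured in serum by sandwich ELISA. Samples were taken at baseline and on Days 2, 7 and 14 of once-daily oral dosing (10–600 mg) or placebo.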
compound,measurement,setting,value
Cc1cc(C)c2c(c1)[C@@H](N(Cc1cc(C(F)(F)F)cc(C(F)(F)F)c1)c1nnn(C)n1)CCCN2C[C@H]1CC[C@H](C(=O)O)CC1 [evacetrapib],Apo E: Mean % change from baseline (90% CI),[1]; 10 mg/day,"19.70 (5.10, 34.30) %"
same,Apo E: Mean % change vs placebo (90 % CI),[1]; 10 mg/day,"8.36 (−2.89, 19.60) %"
same,Ratio of apo B/apo AI: Mean % change from baseline (90% CI),[1]; 10 mg/day,"−6.87 (−12.72, −1.02) %"
same,Ratio of apo B/apo AI: Mean % change vs placebo (90 % CI),[1]; 10 mg/day,"−26.63 (−34.88, −18.38) ^*** %"
same,Apo AI: Mean % change from baseline (90% CI),[1]; 100 mg/day,"24.61 (20.07, 29.15) %"
same,Apo AI: Mean % change vs placebo (90 % CI),[1]; 100 mg/day,"36.37 (27.66, 45.08) ^*** %"
same,Apo AII: Mean % change from baseline (90% CI),[1]; 100 mg/day,"8.85 (4.69, 13.02) %"
same,Apo AII: Mean % change vs placebo (90 % CI),[1]; 100 mg/day,"14.44 (7.16, 21.72) ^** %"
same,Apo B: Mean % change from baseline (90% CI),[1]; 100 mg/day,"−17.64 (−20.84, −14.43) %"
same,Apo B: Mean % change vs placebo (90 % CI),[1]; 100 mg/day,"−24.60 (−31.28, −17.92) ^*** %"
same,Apo E: Mean % change from baseline (90% CI),[1]; 100 mg/day,"55.81 (36.13, 75.50) %"
same,Apo E: Mean % change vs placebo (90 % CI),[1]; 100 mg/day,"44.47 (14.63, 74.30) ^* %"
same,Ratio of apo B/apo AI: Mean % change from baseline (90% CI),[1]; 100 mg/day,"−31.84 (−35.59, −28.09) %"
same,Ratio of apo B/apo AI: Mean % change vs placebo (90 % CI),[1]; 100 mg/day,"−51.60 (−59.36, −43.83) ^*** %"
same,Apo AI: Mean % change from baseline (90% CI),[1]; 300 mg/day,"28.75 (23.70, 33.80) %"
same,Apo AI: Mean % change vs placebo (90 % CI),[1]; 300 mg/day,"40.50 (31.66, 49.34) ^*** %"
same,Apo AII: Mean % change from baseline (90% CI),[1]; 300 mg/day,"11.93 (7.75, 16.10) %"
same,Apo AII: Mean % change vs placebo (90 % CI),[1]; 300 mg/day,"17.52 (10.86, 24.17) ^*** %"
same,Apo B: Mean % change from baseline (90% CI),[1]; 300 mg/day,"−18.85 (−22.45, −15.25) %"
same,Apo B: Mean % change vs placebo (90 % CI),[1]; 300 mg/day,"−25.81 (−32.59, −19.04) ^*** %"
same,Apo E: Mean % change from baseline (90% CI),[1]; 300 mg/day,"76.75 (62.23, 91.28) %"
same,Apo E: Mean % change vs placebo (90 % CI),[1]; 300 mg/day,"65.40 (40.39, 90.42) ^*** %"
same,Ratio of apo B/apo AI: Mean % change from baseline (90% CI),[1]; 300 mg/day,"−35.69 (−39.92, −31.46) %"
same,Ratio of apo B/apo AI: Mean % change vs placebo (90 % CI),[1]; 300 mg/day,"−55.45 (−63.26, −47.63) ^*** %"
same,decrease in apo B,"[1]; 600 mg, Day 14, vs placebo",26% and 26.1%
same,decrease in apo B/AI ratio,"[1]; 600 mg, Day 14, vs placebo",56.5%
same,Apo AI: Mean % change from baseline (90% CI),[1]; 600 mg/day,"29.93 (24.51, 35.35) %"
same,Apo AI: Mean % change vs placebo (90 % CI),[1]; 600 mg/day,"42% and 41.7% and 41.69 (32.70, 50.67) ^*** %"
same,Apo AII: Mean % change from baseline (90% CI),[1]; 600 mg/day,"12.91 (8.06, 17.77) %"
same,Apo AII: Mean % change vs placebo (90 % CI),[1]; 600 mg/day,"18.5% and 18.50 (11.71, 25.29) ^*** %"
same,Apo B: Mean % change from baseline (90% CI),[1]; 600 mg/day,"−19.17 (−22.94, −15.41) %"
same,Apo B: Mean % change vs placebo (90 % CI),[1]; 600 mg/day,"−26.14 (−32.97, −19.30) ^*** %"
same,Apo E: Mean % change from baseline (90% CI),[1]; 600 mg/day,"85.48 (65.47, 105.49) %"
same,Apo E: Mean % change vs placebo (90 % CI),[1]; 600 mg/day,"74.1% and 74.13 (47.95, 100.31) ^*** %"
same,Ratio of apo B/apo AI: Mean % change from baseline (90% CI),[1]; 600 mg/day,"−36.74 (−41.23, −32.25) %"
same,Ratio of apo B/apo AI: Mean % change vs placebo (90 % CI),[1]; 600 mg/day,"−56.50 (−64.39, −48.61) ^*** %"
same,CETP mass: Mean % change from baseline (90% CI),CETP mass; 10 mg/day,"20.18 (9.92, 30.45) %"
same,CETP mass: Mean % change vs placebo (90 % CI),CETP mass; 10 mg/day,"20.58 (11.28, 29.88) ^*** %"
same,CETP mass: Mean % change from baseline (90% CI),CETP mass; 100 mg/day,"95.77 (82.14, 109.41) %"
same,CETP mass: Mean % change vs placebo (90 % CI),CETP mass; 100 mg/day,"96.17 (76.37, 115.97) ^*** %"
same,CETP mass: Mean % change from baseline (90% CI),CETP mass; 300 mg/day,"131.72 (122.10, 141.34) %"
same,CETP mass: Mean % change vs placebo (90 % CI),CETP mass; 300 mg/day,"132.12 (115.85, 148.38) ^*** %"
same,CETP mass: Mean % change from baseline (90% CI),CETP mass; 600 mg/day,"145.34 (133.29, 157.39) %"
same,CETP mass: Mean % change vs placebo (90 % CI),CETP mass; 600 mg/day,"145.73 (128.99, 162.48) ^*** %"
same,CETP mass approximately 2 weeks after the last dose,"CETP mass; human, in vivo",returned to levels at or near baseline; also recorded: returned to baseline
